Test results reported in publication PMC11539713 (Malaria Journal, 2024).
≈ marks a conversion by molar mass, not a printed value. Where “and” joins values, the source holds several entries; their conditions need not be identical. Equal entries are not always repeated. Where two headings read alike, the source gives them in different places.

What was measured:
CYP enzymes = experiment: Enzyme phenotyping with; format: in vitro ADME, human; details: for Effect of inhibitor on formation of ART-M in HLMs: ART 1 μM, HLMs 1 mg/mL, 1 mM 1-ABT, 1 μM ketoconazole
[1] = Plasma protein binding by ultrafiltration; format: in vitro ADME; details: human, pooled human plasma
PfDd2 [2] = details: cited from earlier work
[3] = Enzyme kinetics of ART metabolism in human liver microsomes; format: in vitro ADME; details: HLMs 0.5 mg/mL; for microsomal CLint: CLint,H, Vmax/Km, 15 min
PfDd2 [4] = experiment: In vitro drug susceptibility, SYBR Green I fluorometric method, PfDd2; format: cell-based; details: Plasmodium falciparum
Summary of the method: (§1)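 Synchronous ring-stage P. falciparum culture at final 0.5% parasitaemia and 2% haematocrit, exposed to test compound. Chloroquine served as positive control and 0.1% DMSO as negative control. Growth was read by SYBR Green I fluorescence. MIC50/MIC90 came from nonlinear regression of log-transformed concentrations, averaged over two independent experiments each run in duplicate.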

Pf3D7 [5] = experiment: In vitro drug susceptibility, SYBR Green I fluorometric method, Pf3D7; format: cell-based; details: Plasmodium falciparum
Summary of the method: as §1

[6] = format: in vivo, human; details: for fAUC0-t: area under the free plasma concentration–time curve; for fCmax: maximum free plasma concentration
Summary of the method: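 Subjects were six healthy non-smoking men, 20–26 y, BMI 20–25 kg/m2. Each received oral test compound 125 mg plus piperaquine 750 mg per dose over two days. Venous blood was drawn 0–48 h, and plasma was stored at −80 °C. Samples were prepared by acetonitrile precipitation with deuterated internal standard and analysed by LC-HRMS. Non-compartmental analysis used observed Cmax/Tmax, AUC0-t by linear trapezoidal rule, and CL/F = dose/AUC0-t.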

[7] = cited from earlier work
Pf3D7 [8] = details: cited from earlier work
CYP3A = details: read-out: Inhibition constant Ki of CYP3A; cited from earlier work
[9] = cited from earlier work; remark: listed apart in the source
[10] = read-out: Antiplasmodial activity (literature data)

SMILES: Nn1nnc2ccccc21 [1-ABT]
- Effect of inhibitor on formation of ART-M in HLMs (CYP enzymes): completely inhibited
- Effect of inhibitor on formation of trace metabolite isomer M1 (CYP enzymes; ART in HLMs): inhibited completely

SMILES: C[C@@H]1CC[C@H]2[C@@H](C)C(=O)O[C@@H]3O[C@@]4(C)CC[C@@H]1[C@]32OO4 [ART, Artemisinin]
- fraction unbound at 0.6 μM [1]: 0.251
- IC50 (PfDd2 [2]; [10]): 10 to 30 nM
- microsomal CLint ([3]; formation of ART-M): 27.6 µL/min/mg
- microsomal CLint ([3]; substrate depletion): 30.3 µL/min/mg
- Km at 15 min ([3]; Km, substrate depletion): 23.8 µM
- MIC50 (PfDd2 [4]): 0.0204 µM (≈ 5.76 ng/mL)
- MIC90 (PfDd2 [4]): 0.0384 ± 0.0009 µM (≈ 10.8 ng/mL)
- MIC50 (Pf3D7 [5]): 0.0101 µM (≈ 2.85 ng/mL)
- MIC90 (Pf3D7 [5]): 0.0139 ± 0.0005 µM (≈ 3.92 ng/mL)
- fAUC0-t ([6]; Day-1): 155.6 ± 27.6 nmol/L⋅h
- fCmax ([6]; Day-1): 51.8 nM and 51.8 ± 18.0 nM
- fAUC0-t ([6]; Day-2): 113.0 ± 20.1 nmol/L⋅h
- fCmax ([6]; Day-2): 43.1 ± 10.5 nM
- CL/F ([6]; male, human, plasma, oral, CL/F, Day-1, dose/AUC0-t): 183 mL/min/kg
- Tmax ([6]; male, human, plasma, oral, Tmax, Day-1): 1 h
- half-life ([6]; male, human, plasma, oral, t1/2, Day-1): 1.7 h
- Cmax ([6]; male, human, plasma, po, Cmax, after the first oral dose, plasma): 207 nM
- Bioavailability [7]: ~ 30%
- Elimination half-life t1/2 [7]: ~ 2 h
- IC50 (Pf3D7 [8]; [10]): 10 to 30 nM

SMILES: CCN(CC)CCCC(C)Nc1ccnc2cc(Cl)ccc12 (stereo not shown) [CQ, Chloroquine diphosphate]
- MIC50 (reported data) (PfDd2 [2]): 0.062 to 0.1354 µM
- MIC50 (PfDd2 [4]): 0.0938 µM
- MIC50 (Pf3D7 [5]): 0.0106 µM
- MIC90 (Pf3D7 [5]): 0.0163 ± 0.0031 µM
- MIC50 (reported data) (Pf3D7 [8]): 0.005 to 0.04 µM

SMILES: C[C@H]1[C@@H](O)O[C@@H]2O[C@@]3(C)CC[C@H]4[C@H](C)CC[C@@H]1[C@@]24OO3 [dihydroartemisinin]
- MIC50 (PfDd2 [2]): ~ 1.0 nM

SMILES: CC(=O)N1CCN(c2ccc(OCC3COC(Cn4ccnc4)(c4ccc(Cl)cc4Cl)O3)cc2)CC1 (stereo not shown) [ketoconazole]
- Effect of inhibitor on formation of ART-M in HLMs (CYP enzymes): completely inhibited

SMILES: Clc1ccc2c(N3CCN(CCCN4CCN(c5ccnc6cc(Cl)ccc56)CC4)CC3)ccnc2c1 [piperaquine]
- Ki (CYP3A): 680 nM
- Plasma protein binding [9]: 97.4%
